In the library only some 1.8% were active in any assay of this set; here they are far more common.
RanGTP-Impb inh: disruptors of Ran-importin-beta complex formation – biochemical, FRET, CFP-Ran, YFP-importin-beta, homogeneous, primary screen. cell-free CFP-Ran/YFP-importin-beta FRET ratio. inhibition, % (concentration not given with the values). 1.1% of 300,000 active. AID 2216;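 active means more than half of the replicate wells show a fall in the fluorescence ratio signal beyond about 16%, limit read from the data, passing the limit was not always enough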
Runt-CBFb FRET: Runt domain-CBFb interaction inhibition | Q01196+Q13951 | Cerulean-Runt/Venus-CBFb FRET ratio 530/480, 1 h | inhibition, % at 20 µM | 0.46% of 220,000 active | AID 1496;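 active means inhibition over about 50% at 20 µM in the single-dose screen, limit read from the data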
Target sequence (Q01196 whole entry, looked up, the tested form may be a part): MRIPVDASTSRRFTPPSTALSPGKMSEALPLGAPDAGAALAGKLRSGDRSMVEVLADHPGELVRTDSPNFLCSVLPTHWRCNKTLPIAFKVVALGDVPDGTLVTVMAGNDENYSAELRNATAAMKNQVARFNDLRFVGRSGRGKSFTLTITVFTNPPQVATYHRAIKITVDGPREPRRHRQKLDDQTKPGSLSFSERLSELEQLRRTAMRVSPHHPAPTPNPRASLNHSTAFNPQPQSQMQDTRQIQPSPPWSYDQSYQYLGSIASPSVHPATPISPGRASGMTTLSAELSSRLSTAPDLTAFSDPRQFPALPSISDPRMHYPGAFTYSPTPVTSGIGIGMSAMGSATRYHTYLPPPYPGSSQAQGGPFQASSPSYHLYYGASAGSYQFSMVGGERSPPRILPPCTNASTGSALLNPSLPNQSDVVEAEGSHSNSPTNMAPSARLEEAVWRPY
Target sequence (Q13951 whole entry, looked up, the tested form may be a part): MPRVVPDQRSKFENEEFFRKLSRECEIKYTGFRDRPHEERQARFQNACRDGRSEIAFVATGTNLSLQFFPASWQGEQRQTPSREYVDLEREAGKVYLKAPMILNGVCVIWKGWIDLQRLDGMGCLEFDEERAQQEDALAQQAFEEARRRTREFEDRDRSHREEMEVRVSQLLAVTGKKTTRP
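System: Cerulean-labeled Runt domain protein | Quantity: 100 nM of each labeled protein | Schedule: 1 h compound exposure, room temperature | Detection: Fluorescence energy transfer, 422 nm excitation, 530/480 nm emission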
Runt-SMMHC FRET: inhibitors of human RUNX1 Runt domain binding to CBFb-SMMHC | Q01196+Q13951 | Cerulean-Runt/Venus-CBFb-SMMHC FRET ratio 530/480, 1 h | AID 1434 | inhibition, % at 20 µM | 0.74% of 220,000 active;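 active means mean inhibition across duplicate retests at 20 µM reaching about 50%, limit read from the data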;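 further: inhibitors lower the FRET ratio by blocking Runt binding to CBFb-SMMHC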
Hck-Nef inh: inhibitors of human Hck kinase activated by Nef. P08631. Recombinant Hck-YEEI plus Nef, Z-Lyte FRET kinase assay. inhibition, % at 20 µM. 0.68% of 220,000 active. AID 463187;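 active means Hck-Nef kinase inhibition above about 50%, limit read from the data; inactive means inhibition below that limit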
YIC counter: counter-screen for RanGTP-importin-beta inhibitors: YIC FRET probe; AID 435026; 40% of 1,000 active; Purified YIC probe, intramolecular FRET ratio YFP/CFP; IC50, µM; shares compounds with RanGTP-Impb inh;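 active means fitted half-maximal inhibitory concentration no more than tenfold above the top dose tested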
A number is an active result.

For Cc1ccc(-c2oc3ccccc3c(=O)c2O)cc1 the results were RanGTP-Impb inh 22, Runt-CBFb FRET inactive, Runt-SMMHC FRET inactive, Hck-Nef inh inactive and YIC counter 17.
For COC(=O)c1ccc2c(=O)n(CCCCCC(=O)NCc3ccccc3)c(=O)[nH]c2c1 the results were RanGTP-Impb inh inactive, Runt-CBFb FRET inactive, Runt-SMMHC FRET inactive and Hck-Nef inh inactive.
`O=C1CCCN2N=C(SCC(=O)N3N=C(c4ccc(Br)cc4)CC3c3ccc(F)cc3)SC2=N1` (configuration not stated) gave RanGTP-Impb inh 20, Runt-CBFb FRET inactive, Runt-SMMHC FRET inactive, Hck-Nef inh inactive and YIC counter inactive.
For C(=N\NCc1ccccc1)/c1ccc2ncccc2c1 the results were RanGTP-Impb inh inactive, Runt-CBFb FRET inactive, Runt-SMMHC FRET inactive and Hck-Nef inh inactive.
Screening COc1ccc(NC(=O)c2cc3ccc(O)cc3o/c2=N\O)cc1 returned RanGTP-Impb inh 28 and YIC counter 51.
Cc1ccc(S(=O)(=O)CC(=O)N(CCCN(C)C)c2nc3ccc(C)cc3s2)cc1 was read as RanGTP-Impb inh 21 and YIC counter inactive.
Screening CC(=O)N(\C=C/C=C/C=C1\Sc2ccccc2C1=O)c1ccccc1 returned RanGTP-Impb inh inactive, Runt-CBFb FRET inactive, Runt-SMMHC FRET inactive and Hck-Nef inh inactive.
`CC(NC(=O)/C(C#N)=C/c1ccc(N2CCOCC2)cc1)c1ccccc1` (configuration not stated) gave RanGTP-Impb inh 31 and YIC counter 11.
CC(=O)c1c[nH]c2ccc(C)cc2c1=O was read as RanGTP-Impb inh inactive, Runt-CBFb FRET inactive, Runt-SMMHC FRET inactive and Hck-Nef inh inactive.
Screening Cc1csc2ncnc(NC3CCN(Cc4ccccc4)CC3)c12 returned RanGTP-Impb inh 19, Runt-CBFb FRET inactive, Runt-SMMHC FRET inactive, Hck-Nef inh inactive and YIC counter inactive.
N#Cc1cc2cc3c(cc2nc1N1CCOCC1)OCO3 was read as RanGTP-Impb inh 39, Runt-CBFb FRET 97, Runt-SMMHC FRET 109, Hck-Nef inh inactive and YIC counter 9.
For CCOC(=O)CNC(=O)C1CCCN(c2ncccn2)C1 (configuration not stated) the results were RanGTP-Impb inh 21, Runt-CBFb FRET inactive, Runt-SMMHC FRET inactive, Hck-Nef inh inactive and YIC counter inactive.
COc1ccc(-c2nc(NC(=O)c3n[nH]c(=O)c4ccccc34)sc2C)cc1 was read as RanGTP-Impb inh 22, Runt-CBFb FRET inactive, Runt-SMMHC FRET inactive, Hck-Nef inh inactive and YIC counter inactive.
For CSc1ccccc1OCc1cc(C(=O)N2CCc3[nH]cnc3C2c2ccccn2)no1 (configuration not stated) the results were RanGTP-Impb inh inactive.
Cc1cccc(C2N=C(N)Nc3nc4ccccc4n32)c1 (configuration not stated) was read as RanGTP-Impb inh inactive, Runt-CBFb FRET inactive, Runt-SMMHC FRET inactive and Hck-Nef inh inactive.
`N#Cc1cc2c(ccc3ccccc32)oc1=O` gave RanGTP-Impb inh 38, Runt-CBFb FRET 85, Runt-SMMHC FRET inactive, Hck-Nef inh inactive and YIC counter inactive.
`O=C(Nc1ccc(Oc2cccnc2)cc1)C1CCN(Cc2cc(Cl)ccc2O)CC1` gave RanGTP-Impb inh inactive.
`Oc1ccc(Br)cc1-c1ccnn1-c1ccccc1` gave RanGTP-Impb inh inactive.
`O=[N+]([O-])c1ccc(CNC2CCCc3ccccc32)cc1` (configuration not stated) gave RanGTP-Impb inh 25, Runt-CBFb FRET inactive, Runt-SMMHC FRET 72, Hck-Nef inh inactive and YIC counter inactive.
`O=C(Nc1ccc(Cl)c(Cl)c1)c1cccc(S(=O)(=O)NCc2cccnc2)c1` gave RanGTP-Impb inh inactive, Runt-CBFb FRET inactive, Runt-SMMHC FRET inactive and Hck-Nef inh inactive.
COc1ccccc1NS(=O)(=O)c1cc(NC(=O)c2cccs2)ccc1N1CCOCC1 was read as RanGTP-Impb inh inactive, Runt-CBFb FRET inactive, Runt-SMMHC FRET inactive and Hck-Nef inh inactive.
For CC(C)(CO)NC(=O)C12CC3CC(CC(Br)(C3)C1)C2 the results were RanGTP-Impb inh inactive, Runt-CBFb FRET inactive, Runt-SMMHC FRET inactive and Hck-Nef inh inactive.
For O=c1[nH]c2cc(Br)cnc2nc1/C=C(\O)c1ccc(F)cc1 the results were RanGTP-Impb inh 17.7, Runt-CBFb FRET inactive, Runt-SMMHC FRET inactive, Hck-Nef inh inactive and YIC counter inactive.
Cc1[nH][nH]c(=O)c1N=Nc1ccc(F)cc1 was read as RanGTP-Impb inh inactive.
`Nc1nc(CSc2nnnn2-c2ccc(Cl)cc2)nc(N2CCOCC2)n1` gave RanGTP-Impb inh 20.0, Runt-CBFb FRET inactive, Runt-SMMHC FRET inactive, Hck-Nef inh inactive and YIC counter inactive.
COc1cc(/C(O)=C(\C#N)c2nc3ccccc3[nH]2)cc(OC)c1OC was read as RanGTP-Impb inh 40 and YIC counter 7.4.
Screening CC(C)Cn1c(N)c(C(=O)COC(=O)c2cc(-c3ccco3)nc3ccccc23)c(=O)n(C)c1=O returned RanGTP-Impb inh inactive, Runt-CBFb FRET inactive, Runt-SMMHC FRET inactive and Hck-Nef inh inactive.
`CCOC(=O)c1ccc2[nH]cc(C(C)=O)c(=O)c2c1` gave RanGTP-Impb inh 21, Runt-CBFb FRET inactive, Runt-SMMHC FRET inactive, Hck-Nef inh inactive and YIC counter 14.
For Cc1ccc(N=Cc2cc3c(cc2[N+](=O)[O-])OCO3)cc1[N+](=O)[O-] the results were RanGTP-Impb inh 20.4 and YIC counter inactive.
Screening CCOC(=O)N1CCN(c2nc(=S)n(-c3ccccc3)c(C)c2C(C)=O)CC1 returned RanGTP-Impb inh inactive, Runt-CBFb FRET inactive, Runt-SMMHC FRET inactive and Hck-Nef inh inactive.
Screening Cn1c(=O)c2c(ncn2CCOc2ccc(F)cc2)n(C)c1=O returned RanGTP-Impb inh 16 and YIC counter inactive.
Screening Nc1nc(-c2ccc(Cl)cc2)nn1C(=O)c1cccs1 returned RanGTP-Impb inh inactive, Runt-CBFb FRET inactive, Runt-SMMHC FRET inactive and Hck-Nef inh inactive.
Screening COCCNC(=S)N1CCCC(CO)C1 (configuration not stated) returned RanGTP-Impb inh inactive, Runt-CBFb FRET inactive, Runt-SMMHC FRET inactive and Hck-Nef inh inactive.
`CC(=O)N(/N=C1\Sc2ccccc2C1=O)c1ccccc1C` gave RanGTP-Impb inh 24, Runt-SMMHC FRET inactive, Hck-Nef inh inactive and YIC counter 40.
Screening Cc1ccc(-n2c(=O)c(C#N)cc3c(=O)n4ccccc4nc32)cc1 returned RanGTP-Impb inh 44, Runt-CBFb FRET inactive, Runt-SMMHC FRET 60, Hck-Nef inh 94 and YIC counter 0.72.
COc1ccc(Br)cc1/C=C/C(=O)NC(=S)Nc1ccc(CN2CCOCC2)cc1 was read as RanGTP-Impb inh 50 and YIC counter inactive.
Screening O=C(/C=C/c1ccc[nH]1)c1ccc(F)cc1 returned RanGTP-Impb inh 28, Runt-CBFb FRET inactive, Runt-SMMHC FRET inactive, Hck-Nef inh inactive and YIC counter 25.
CSCCC(NC(=O)/C(=C/c1ccco1)NC(=O)c1ccc(Br)o1)C(=O)O (configuration not stated) was read as RanGTP-Impb inh inactive.
